Data set [1] has as its target Neuronal acetylcholine receptor subunit alpha-7 (Homo sapiens, UniProt P36544). Nature of the data set: Agonist activity at human recombinant alpha7 nAChR expressed in rat GH3 cells by calcium influx assay. The format is functional, cell-based. In outline: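 GH3 cells recombinantly expressing human α7 nAChR; agonist activity. Each compound run in duplicate. EC50 taken from individual 8-point concentration-response curves and expressed as pEC50, with Emax given in %.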

The species named for data set [2] is Homo sapiens. Nature of the data set: Selectivity for human alpha3beta4 nAChR over human alpha7 nAChR.
For data set [3], the species on record is Homo sapiens. Nature of the data set: Selectivity for human alpha-1-beta-1-gamma-delta nAChR over human alpha7 nAChR.
Data set [4] deals with Neuronal acetylcholine receptor; alpha3/beta4 (Homo sapiens, UniProt P30926+P32297). Nature of the data set: Antagonist activity at human alpha3beta4 nAChR expressed in HEK293 cells by calcium influx assay. The data set is classed as functional, cell-based.
Chain of Neuronal acetylcholine receptor; alpha3/beta4 (P30926 whole entry): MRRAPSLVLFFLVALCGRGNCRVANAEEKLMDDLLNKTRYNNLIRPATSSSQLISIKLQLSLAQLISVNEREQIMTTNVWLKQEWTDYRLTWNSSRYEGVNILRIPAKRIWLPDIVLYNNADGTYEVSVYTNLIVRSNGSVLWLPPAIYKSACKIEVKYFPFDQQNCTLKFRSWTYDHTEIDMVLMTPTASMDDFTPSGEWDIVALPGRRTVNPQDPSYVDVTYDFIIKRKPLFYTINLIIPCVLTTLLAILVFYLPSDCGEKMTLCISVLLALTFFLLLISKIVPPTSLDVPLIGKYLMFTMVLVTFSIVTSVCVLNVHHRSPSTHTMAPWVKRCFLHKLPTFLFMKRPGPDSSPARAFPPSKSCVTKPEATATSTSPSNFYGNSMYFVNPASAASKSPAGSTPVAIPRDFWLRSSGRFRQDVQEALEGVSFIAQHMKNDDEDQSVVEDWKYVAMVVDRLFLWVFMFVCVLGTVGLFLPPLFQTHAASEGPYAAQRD
Chain of Neuronal acetylcholine receptor; alpha3/beta4 (P32297 whole entry): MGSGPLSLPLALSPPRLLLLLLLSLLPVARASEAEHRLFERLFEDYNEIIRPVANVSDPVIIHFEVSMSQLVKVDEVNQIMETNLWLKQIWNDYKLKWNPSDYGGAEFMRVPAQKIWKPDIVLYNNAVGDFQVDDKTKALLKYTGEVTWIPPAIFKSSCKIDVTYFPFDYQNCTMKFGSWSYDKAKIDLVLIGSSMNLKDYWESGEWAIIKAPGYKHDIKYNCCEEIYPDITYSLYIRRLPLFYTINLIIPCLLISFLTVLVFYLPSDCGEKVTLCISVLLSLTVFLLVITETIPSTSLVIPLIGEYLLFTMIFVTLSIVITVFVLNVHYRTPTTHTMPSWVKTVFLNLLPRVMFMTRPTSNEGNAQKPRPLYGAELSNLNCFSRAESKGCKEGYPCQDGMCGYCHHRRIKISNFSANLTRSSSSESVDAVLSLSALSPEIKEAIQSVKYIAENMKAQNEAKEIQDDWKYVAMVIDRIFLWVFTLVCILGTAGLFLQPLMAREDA
Data set [5] is filed under the species Homo sapiens. Nature of the data set: Selectivity for human 5HT3 receptor over human alpha7 nAChR.
Data set [6] deals with Neuronal acetylcholine receptor; alpha4/beta2 (Homo sapiens, UniProt P17787+P43681). Nature of the data set: Antagonist activity at human alpha4beta2 nAChR expressed in HEK293 cells by calcium influx assay. The data set is classed as functional, cell-based.
Chain of Neuronal acetylcholine receptor; alpha4/beta2 (P17787 whole entry): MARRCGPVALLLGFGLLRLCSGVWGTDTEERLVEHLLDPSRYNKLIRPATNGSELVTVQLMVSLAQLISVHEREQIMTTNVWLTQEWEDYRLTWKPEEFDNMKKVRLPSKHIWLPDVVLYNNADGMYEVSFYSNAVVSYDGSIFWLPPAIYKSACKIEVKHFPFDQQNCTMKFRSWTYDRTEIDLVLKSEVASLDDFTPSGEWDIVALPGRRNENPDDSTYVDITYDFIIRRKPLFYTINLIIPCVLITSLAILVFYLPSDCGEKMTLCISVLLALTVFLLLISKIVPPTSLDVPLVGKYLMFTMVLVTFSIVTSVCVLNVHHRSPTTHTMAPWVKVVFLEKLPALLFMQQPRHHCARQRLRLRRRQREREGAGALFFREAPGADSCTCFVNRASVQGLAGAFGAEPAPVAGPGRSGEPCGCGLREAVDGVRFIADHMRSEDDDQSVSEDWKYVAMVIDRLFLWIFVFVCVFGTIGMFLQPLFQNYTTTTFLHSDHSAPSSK
Chain of Neuronal acetylcholine receptor; alpha4/beta2 (P43681 whole entry): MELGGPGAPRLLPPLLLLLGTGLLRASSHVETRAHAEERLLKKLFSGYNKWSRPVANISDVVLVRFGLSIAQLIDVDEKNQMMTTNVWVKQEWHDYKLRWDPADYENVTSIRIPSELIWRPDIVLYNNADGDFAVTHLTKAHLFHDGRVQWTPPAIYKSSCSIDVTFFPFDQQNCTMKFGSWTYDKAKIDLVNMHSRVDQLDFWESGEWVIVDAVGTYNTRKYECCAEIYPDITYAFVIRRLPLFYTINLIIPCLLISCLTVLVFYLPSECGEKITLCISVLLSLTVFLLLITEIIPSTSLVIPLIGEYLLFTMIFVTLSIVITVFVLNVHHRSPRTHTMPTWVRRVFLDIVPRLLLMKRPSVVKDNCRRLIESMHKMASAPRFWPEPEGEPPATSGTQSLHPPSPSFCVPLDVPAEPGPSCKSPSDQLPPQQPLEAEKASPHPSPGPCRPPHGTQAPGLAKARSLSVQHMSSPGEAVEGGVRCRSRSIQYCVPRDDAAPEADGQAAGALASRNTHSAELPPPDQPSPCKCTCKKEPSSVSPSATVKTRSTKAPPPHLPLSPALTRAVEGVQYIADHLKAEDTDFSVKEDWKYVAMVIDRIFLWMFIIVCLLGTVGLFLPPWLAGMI
The species named for data set [7] is Homo sapiens. Nature of the data set: Selectivity for human alpha4beta2 nAChR over human alpha7 nAChR.
Data set [8] addresses T1, 5-hydroxytryptamine receptor 3A (Homo sapiens, UniProt P46098).
T1 sequence (P46098 whole entry): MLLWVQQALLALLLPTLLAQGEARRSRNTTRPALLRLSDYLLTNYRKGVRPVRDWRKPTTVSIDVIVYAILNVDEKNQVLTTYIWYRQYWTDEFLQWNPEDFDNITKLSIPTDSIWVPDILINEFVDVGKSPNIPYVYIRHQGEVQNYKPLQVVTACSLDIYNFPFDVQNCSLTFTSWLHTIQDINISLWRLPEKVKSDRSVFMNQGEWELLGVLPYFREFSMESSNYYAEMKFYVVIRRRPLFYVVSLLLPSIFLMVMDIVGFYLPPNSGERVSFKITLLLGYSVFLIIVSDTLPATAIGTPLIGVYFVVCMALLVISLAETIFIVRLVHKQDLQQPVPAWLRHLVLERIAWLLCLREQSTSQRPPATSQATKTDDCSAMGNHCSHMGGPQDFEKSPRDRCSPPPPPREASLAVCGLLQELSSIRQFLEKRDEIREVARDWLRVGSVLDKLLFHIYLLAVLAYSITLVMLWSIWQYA
Nature of the data set: Antagonist activity at human 5HT3 receptor by calcium influx assay. The data set is classed as functional.

Data set [9] deals with Acetylcholine receptor; alpha1/beta1/delta/gamma (Homo sapiens, UniProt P02708+P07510+P11230+Q07001). Nature of the data set: Antagonist activity at human alpha-1-beta-1-gamma-delta nAChR expressed in human TE671 cells by calcium influx assay. The format is functional, cell-based, TE-671.
Chain of Acetylcholine receptor; alpha1/beta1/delta/gamma (P02708 whole entry): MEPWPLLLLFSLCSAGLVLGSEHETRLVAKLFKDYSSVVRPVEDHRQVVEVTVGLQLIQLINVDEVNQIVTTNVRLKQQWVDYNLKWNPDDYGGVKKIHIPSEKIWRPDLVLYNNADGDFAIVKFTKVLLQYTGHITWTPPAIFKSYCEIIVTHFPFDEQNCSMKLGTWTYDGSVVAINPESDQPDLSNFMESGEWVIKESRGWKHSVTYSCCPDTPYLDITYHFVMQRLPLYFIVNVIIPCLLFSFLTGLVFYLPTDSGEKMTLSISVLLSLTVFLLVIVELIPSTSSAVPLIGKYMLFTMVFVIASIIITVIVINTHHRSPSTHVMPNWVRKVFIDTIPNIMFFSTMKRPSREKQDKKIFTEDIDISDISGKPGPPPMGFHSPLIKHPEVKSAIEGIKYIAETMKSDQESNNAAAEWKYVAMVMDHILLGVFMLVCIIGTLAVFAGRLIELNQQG
Chain of Acetylcholine receptor; alpha1/beta1/delta/gamma (P07510 whole entry): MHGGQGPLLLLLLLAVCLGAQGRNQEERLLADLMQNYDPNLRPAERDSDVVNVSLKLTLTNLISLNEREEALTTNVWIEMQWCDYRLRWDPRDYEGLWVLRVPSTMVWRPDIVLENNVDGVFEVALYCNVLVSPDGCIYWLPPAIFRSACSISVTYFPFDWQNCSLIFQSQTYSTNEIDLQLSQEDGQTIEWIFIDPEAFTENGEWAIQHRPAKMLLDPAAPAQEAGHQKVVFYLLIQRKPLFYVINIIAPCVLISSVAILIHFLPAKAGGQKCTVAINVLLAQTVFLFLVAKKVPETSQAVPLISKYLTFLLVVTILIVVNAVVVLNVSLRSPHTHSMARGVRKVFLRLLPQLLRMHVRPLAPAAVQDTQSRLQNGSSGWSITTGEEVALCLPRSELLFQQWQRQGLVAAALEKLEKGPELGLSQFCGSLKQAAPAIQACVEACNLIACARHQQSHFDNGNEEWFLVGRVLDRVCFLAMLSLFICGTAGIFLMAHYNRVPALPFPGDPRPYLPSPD
Chain of Acetylcholine receptor; alpha1/beta1/delta/gamma (P11230 whole entry): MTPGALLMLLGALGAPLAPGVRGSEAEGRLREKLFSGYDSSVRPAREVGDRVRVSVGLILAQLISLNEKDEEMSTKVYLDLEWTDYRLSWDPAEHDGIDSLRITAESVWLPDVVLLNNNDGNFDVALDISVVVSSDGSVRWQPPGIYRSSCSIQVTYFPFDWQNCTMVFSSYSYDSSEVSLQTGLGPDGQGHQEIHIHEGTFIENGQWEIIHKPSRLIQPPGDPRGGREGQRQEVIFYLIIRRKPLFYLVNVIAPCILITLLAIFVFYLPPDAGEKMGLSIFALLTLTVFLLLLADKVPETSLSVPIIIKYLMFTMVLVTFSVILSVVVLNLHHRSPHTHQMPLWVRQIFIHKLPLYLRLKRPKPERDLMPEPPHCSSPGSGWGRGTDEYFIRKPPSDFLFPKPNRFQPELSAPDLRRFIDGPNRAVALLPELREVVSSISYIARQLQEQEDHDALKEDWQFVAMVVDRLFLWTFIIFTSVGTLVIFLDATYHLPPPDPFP
Chain of Acetylcholine receptor; alpha1/beta1/delta/gamma (Q07001 whole entry): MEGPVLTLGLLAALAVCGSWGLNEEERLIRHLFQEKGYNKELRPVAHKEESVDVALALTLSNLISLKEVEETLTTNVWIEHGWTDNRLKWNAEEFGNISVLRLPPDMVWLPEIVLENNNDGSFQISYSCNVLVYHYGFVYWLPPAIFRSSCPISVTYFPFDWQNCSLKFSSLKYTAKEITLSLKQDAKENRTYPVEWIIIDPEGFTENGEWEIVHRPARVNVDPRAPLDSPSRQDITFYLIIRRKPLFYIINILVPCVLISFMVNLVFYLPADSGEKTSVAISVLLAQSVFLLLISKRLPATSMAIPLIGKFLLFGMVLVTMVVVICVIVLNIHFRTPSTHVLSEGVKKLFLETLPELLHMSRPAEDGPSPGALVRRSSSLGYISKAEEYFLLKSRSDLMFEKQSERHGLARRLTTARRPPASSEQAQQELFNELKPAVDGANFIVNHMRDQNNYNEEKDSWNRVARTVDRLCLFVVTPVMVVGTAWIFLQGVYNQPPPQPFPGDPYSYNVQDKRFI
Data set [10] has as its system Mus musculus. Nature of the data set: Plasma concentration in DBA/2 mouse at 30 umol/kg, po after 4 hrs. The format is ADME, organism-based. The settings on record: in vivo. The method in brief:
(§1)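 Mice (n = 6) dosed 30 µmol/kg po. Brain and plasma levels measured at 1 h and 4 h after dosing, reported as pmol/g.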

The nature of data set [11]: Octanol-water partition coefficient, log P of the compound. The format is physicochemical.
The subject of data set [12] is Brain. Nature of the data set: Drug level in DBA/2 mouse brain at 30 umol/kg, po after 1 hr. The data set is classed as ADME, organism-based. The settings on record: in vivo. In outline:
as §1

Data set [13] has as its system Mus musculus. Nature of the data set: Plasma concentration in DBA/2 mouse at 30 umol/kg, po after 1 hr. The format is ADME, organism-based. The settings on record: in vivo. The method in brief: as §1
In data set [14] the test system is Brain. Nature of the data set: Drug level in DBA/2 mouse brain at 30 umol/kg, po after 4 hrs. The data set is classed as ADME, organism-based. The settings on record: in vivo. The method in brief: as §1
Data set [15] is described as follows: Metabolic stability in mouse liver microsomes assessed as hepatic extraction ratio. The format is ADME, Microsome. The settings on record: read-out: Activity. In outline:
(§2)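 Compound incubated with mouse or human liver microsomes. In vitro hepatic extraction ratio reported as % compound depleted at the end of the experiment; half-life also given.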

A short description of data set [16]: Metabolic stability in human liver microsomes assessed as hepatic extraction ratio. The format is ADME, Microsome. The settings on record: read-out: Activity. The method in brief: as §2
In general terms: Liver microsomes are vesicles of endoplasmic reticulum, rich in cytochrome P450 enzymes.

Chain of Neuronal acetylcholine receptor subunit alpha-7 (P36544 whole entry): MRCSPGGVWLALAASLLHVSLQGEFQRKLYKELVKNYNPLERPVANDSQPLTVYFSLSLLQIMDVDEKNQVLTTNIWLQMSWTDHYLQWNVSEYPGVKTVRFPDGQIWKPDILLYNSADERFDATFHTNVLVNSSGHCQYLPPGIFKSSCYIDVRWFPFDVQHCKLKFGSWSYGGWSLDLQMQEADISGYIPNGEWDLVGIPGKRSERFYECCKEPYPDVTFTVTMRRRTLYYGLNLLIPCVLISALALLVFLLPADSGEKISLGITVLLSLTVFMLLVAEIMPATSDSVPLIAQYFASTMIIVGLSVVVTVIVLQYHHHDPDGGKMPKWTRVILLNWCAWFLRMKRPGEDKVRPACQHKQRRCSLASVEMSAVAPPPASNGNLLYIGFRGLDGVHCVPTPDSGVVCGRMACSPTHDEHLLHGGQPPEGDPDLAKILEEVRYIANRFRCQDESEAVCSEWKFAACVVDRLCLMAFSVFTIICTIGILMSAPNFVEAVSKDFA

As usually defined, the EC50 is the concentration needed to bring the measured effect to its halfway point. For orientation: Emax means the size of the effect at its maximum, as opposed to the concentration needed. Consider `O=C1NC[C@@]2(CN3CCC2CC3)O1`, for which, in data set [1], the concentration for a half-maximal effect (EC50) was 0.398 µM and the Emax amounted to 104%.

For the molecule `CN1C(=O)[C@@H](CN2CCCCC2)C[C@H]1c1ccccc1Cl`, in data set [1], the EC50 was 0.794 µM and the Emax was 89%.

In the case of `CN1C(=O)[C@@H](CN2CCCCC2)C[C@H]1C#Cc1ccccc1Cl`, in [1], the concentration for a half-maximal effect (EC50) is 0.0251 µM and the Emax was 89%. The Ratio in the data set filed under Homo sapiens [2] was 52.

As for `CN1C(=O)[C@@H](CN2CCCCC2)C[C@H]1c1ccc(-c2ccccc2)cc1`, in data set [1], the EC50 was 1.26 µM and the maximal effect (Emax) amounted to 61%.

With `CN1CCC[C@H]1c1cccnc1`, the maximum response (Emax) in data set [1] came to 100%.

With `CN1C(=O)[C@@H](CN2CCCCC2)C[C@H]1c1nc(-c2ccccc2Cl)c[nH]1` (relative stereo), in data set [1], the EC50 is 1.26 µM and the Emax was found to be 61%.

In the case of `CN1C(=O)[C@@H](CN2CCCCC2)C[C@H]1c1ccc(Br)cc1` (relative stereo), in [1], the EC50 is 0.631 µM and the Emax worked out at 89%.

Consider `Cc1cc([C@@H]2C[C@H](CN3CCCCC3)C(=O)N2C)sc1-c1ccccc1Cl` (relative stereo), for which, in [1], the EC50 was 0.631 µM and the Emax was 81%.

By IC50 is commonly meant the midpoint of a concentration-inhibition curve. Take `CN1C(=O)[C@@H](CN2CCCCC2)C[C@H]1C#Cc1ccc2c(ccn2C)c1` (relative stereo): the Ratio came to 431 in the data set filed under Homo sapiens [3], 3220 in the data set filed under Homo sapiens [5], 111 in the data set listed under Homo sapiens [2] and 232 in the data set listed under Homo sapiens [7]. In addition, the half-maximal inhibitory concentration (IC50) is 1 µM in [4], 2 µM in data set [6], 25.1 µM in data set [8] and 3.98 µM in [9]. Also, the half-maximal effective concentration (EC50) in data set [1] was 0.00794 µM. Also, the maximal response (Emax) in [1] stood at 100%.

As usually defined, the logP is a log measure of how a compound divides between an organic and an aqueous phase. A low value points to lower lipophilicity. As for `CN1C(=O)[C@@H](CN2CCCCC2)C[C@H]1C#Cc1ccc2occc2c1` (relative stereo), the Cp with Mus musculus [10] is 544 pmol/g; in the data set with Mus musculus [13] it was 1001 pmol/g. Besides, the Ratio stood at 17000 in the data set listed under Homo sapiens [3], 17000 in the data set filed under Homo sapiens [5], 123 in the data set listed under Homo sapiens [2] and 660 in the data set listed under Homo sapiens [7]. Besides, the IC50 in data set [4] was 0.794 µM; in data set [6], 5.01 µM; in [8] it was 100 µM; in [9], 100 µM. Also, the half-maximal effective concentration (EC50) in data set [1] is 0.00794 µM. The Emax in [1] worked out at 90%. This molecule also showed a logP in data set [11] of 3.9. For the same molecule, the Drug uptake worked out at 6533 pmol/g with Brain [12] and 3676 pmol/g in the data set with Brain [14]. Besides, the hepatic extraction ratio in data set [15] turned out to be 0.67; in data set [16], 0.68.

As for `CN1C(=O)[C@@H](CN2CCCCC2)C[C@H]1c1nc(-c2ccccc2Cl)cn1C` (relative stereo), in [1], the EC50 is 0.631 µM and the Emax is 47%.

`Cc1ccccc1C#C[C@@H]1C[C@H](CN2CCCCC2)C(=O)N1C` (relative stereo): in data set [1], the EC50 was 0.0158 µM and the maximal effect (Emax) amounted to 83%. For the same molecule, in the data set listed under Homo sapiens [2], the Ratio was 104.

In the case of `CN1C(=O)[C@@H](CN2CCCCC2)C[C@H]1c1ccc(C2CCCC2)cc1` (relative stereo), in [1], the EC50 is 0.316 µM and the maximal effect (Emax) was determined as 28%.

In the case of `CN1C(=O)[C@@H](CN2CCCCC2)C[C@H]1c1ccc(-c2ccccc2F)cc1` (relative stereo), in data set [1], the concentration for a half-maximal effect (EC50) was 0.316 µM and the Emax was 47%.

As for `CN1C(=O)[C@@H](CN2CCCCC2)C[C@H]1c1ccc(-c2ccccc2Cl)cc1` (relative stereo), in data set [1], the EC50 is 0.126 µM and the Emax came out at 62%. Further, the Ratio in the data set filed under Homo sapiens [2] was 3.

`CN1C(=O)[C@@H](CN2CCCCC2)C[C@H]1c1ccc(-c2ccccc2Cl)s1` (relative stereo): in data set [1], the concentration giving a half-maximal response (EC50) was 0.0316 µM and the Emax amounted to 79%. Besides, the Ratio in the data set listed under Homo sapiens [2] was 26.

Consider `CN1C(=O)[C@@H](CN2CCCCC2)C[C@H]1c1cccc(Cl)c1` (relative stereo), for which, in [1], the half-maximal effective concentration (EC50) is 1 µM and the Emax worked out at 102%.

As to `COc1cccc([C@@H]2C[C@H](CN3CCCC3)C(=O)N2C)c1` (relative stereo), in data set [1], the EC50 is 7.94 µM and the Emax amounted to 80%.

In the case of `COc1ccccc1[C@@H]1C[C@H](CN2CCCCC2)C(=O)N1C` (relative stereo), in [1], the 50% effective concentration (EC50) is 1.26 µM and the maximal response (Emax) came out at 107%.

As to `COc1ccc([C@@H]2C[C@H](CN3CCCCC3)C(=O)N2C)cc1` (relative stereo), in data set [1], the EC50 is 1.26 µM and the maximum response (Emax) was found to be 124%.

Regarding `CN1C(=O)[C@@H](CN2CCCCC2)C[C@H]1C#Cc1ccc2c(c1)CCO2` (relative stereo), the Ratio in the data set filed under Homo sapiens [3] came to 773; in the data set filed under Homo sapiens [5] it was 5390; in the data set filed under Homo sapiens [2] it was 154; in the data set listed under Homo sapiens [7], 1260. The IC50 was 1 µM in [4], 10 µM in data set [6], 50.1 µM in data set [8] and 6.31 µM in [9]. Also, the EC50 in [1] is 0.00794 µM. The maximal response (Emax) in [1] is 80%.

Turning to `CN1C(=O)[C@@H](CN2CCCCC2)C[C@H]1c1ccc(Cl)cc1` (relative stereo), in [1], the concentration giving a half-maximal response (EC50) is 1 µM and the Emax amounted to 110%.

Turning to `Cc1ccc([C@@H]2C[C@H](CN3CCCCC3)C(=O)N2C)cc1` (relative stereo), in data set [1], the EC50 was 0.631 µM and the Emax turned out to be 114%.

With `CN1C(=O)[C@@H](CN2CCCCC2)C[C@H]1c1cnc(-c2ccccc2Cl)s1` (relative stereo), in data set [1], the 50% effective concentration (EC50) is 0.0251 µM and the maximal response (Emax) worked out at 89%. In the data set filed under Homo sapiens [2], the Ratio was 14.

For the molecule `CN1C(=O)[C@@H](CN2CCCCC2)C[C@H]1c1ccc(C2CCCCC2)cc1` (relative stereo), in [1], the concentration giving a half-maximal response (EC50) was 0.316 µM and the Emax was determined as 60%.

In the case of `COc1cccc([C@@H]2C[C@H](CN3CCCCC3)C(=O)N2C)c1` (relative stereo), in data set [1], the half-maximal effective concentration (EC50) is 1.26 µM and the Emax amounted to 128%.

Regarding `CN1C(=O)[C@@H](CN2CCCCCC2)C[C@H]1c1ccccc1Cl` (relative stereo), in data set [1], the EC50 is 2 µM and the maximal effect (Emax) came to 82%.

On to `Clc1ccc([C@@H]2C[C@H]3CC[C@@H]2N3)cn1` [(+)-EPIBATIDINE], for which, in data set [1], the EC50 was 0.0398 µM and the Emax is 100%.

Regarding `COc1ccc(/C=C2\CCCN=C2c2cccnc2)c(OC)c1` [GTS-21], in [1], the half-maximal effective concentration (EC50) is 2 µM and the maximal response (Emax) was 71%.

The record behind these values is ChEMBL document CHEMBL1153277 (Bioorg Med Chem Lett, 2009).
